According to ChEMBL document CHEMBL1156982, “New 3-methylquinoxaline-2-carboxamide 1,4-di-N-oxide derivatives as anti-Mycobacterium tuberculosis agents” (Bioorg Med Chem, 2010):
In brackets after ≈: the same amount, converted by molar mass.

Key:
[1] = Selectivity ratio of IC50 for Vero cells to MIC for Mycobacterium tuberculosis H37Rv ATCC 27294; format: functional
In short: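 SI is the ratio of the IC50 measured in VERO cells (72 h MTT) to the MIC against M. tuberculosis H37Rv (MABA, 90% fluorescence reduction). An SI of 10 or more counts as active at the second screening level.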

Vero = assay: Cytotoxicity against african green monkey Vero cells after 72 hrs by MTT assay; format: cell-based; conditions: Chlorocebus sabaeus
In short: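 VERO cells were exposed to compound for 72 h. Viability was read from cellular conversion of MTT to formazan (CellTiter 96 non-radioactive proliferation assay), and the IC50 was determined.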

[2] = test system: Mycobacterium tuberculosis; assay: Antituberculosis activity against Mycobacterium tuberculosis H37Rv ATCC 27294 after 4 days by microplate alamar blue assay; format: functional; conditions: H37Rv ATCC 27294, 96 h
In short: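 M. tuberculosis H37Rv (ATCC 27294) in BACTEC 12B medium, tested by Microplate Alamar Blue Assay across a range of lower concentrations. MIC is the lowest concentration giving a 90% reduction in fluorescence versus controls. Rifampicin was the reference.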

[3] = test system: Mycobacterium tuberculosis; assay: Antituberculosis activity against Mycobacterium tuberculosis H37Rv ATCC 27294; format: functional

| Compound | Selectivity ratio [1] | IC50 (Vero) | MIC [2] | Activity [3] |
| --- | --- | --- | --- | --- |
| Cc1c(C(=O)NCCc2ccccc2)[n+]([O-])c2cc(C(F)(F)F)ccc2[n+]1[O-] | >26.019 | > 30 µg/mL | 1.15 µg/mL (≈ 2.95 µM) | >=90% |
| COc1ccc(CCNC(=O)c2c(C)[n+]([O-])c3ccccc3[n+]2[O-])cc1 | >8.6605 | > 30 µg/mL | 3.46 µg/mL (≈ 9.8 µM) | >=90% |
| COc1ccc(CCNC(=O)c2c(C)[n+]([O-])c3ccc(F)cc3[n+]2[O-])cc1 | >153.84 | > 30 µg/mL | < 0.195 µg/mL | >=90% |
| COc1ccc(CCNC(=O)c2c(C)[n+]([O-])c3cc(F)c(F)cc3[n+]2[O-])cc1 | >14.577 | > 30 µg/mL | 2.06 µg/mL (≈ 5.29 µM) | >=90% |
| Cc1c(C(=O)NCc2ccccc2)[n+]([O-])c2cc(F)c(F)cc2[n+]1[O-] | 10.64 | 18.4 µg/mL (≈ 53.2 µM) | 1.73 µg/mL (≈ 5 µM) | >=90% |
| Cc1c(C(=O)NCCc2ccccc2)[n+]([O-])c2cc(Cl)c(Cl)cc2[n+]1[O-] | >153.84 | > 30 µg/mL | < 0.195 µg/mL | >=90% |
| Cc1c(C(=O)NCCc2ccccc2)[n+]([O-])c2cc(F)ccc2[n+]1[O-] | >198.41 | > 100 µg/mL | 0.504 µg/mL (≈ 1.48 µM) | >=90% |
| COc1ccc2c(c1)[n+]([O-])c(C(=O)NCc1ccccc1)c(C)[n+]2[O-] |  |  | 12.3 µg/mL (≈ 36.4 µM) | >=90% |
| Cc1c(C(=O)NCc2ccccc2)[n+]([O-])c2cc(Cl)ccc2[n+]1[O-] | >230.94 | > 100 µg/mL | 0.433 µg/mL (≈ 1.26 µM) | >=90% |
| Cc1ccc2c(c1)[n+]([O-])c(C(=O)NCc1ccccc1)c(C)[n+]2[O-] | >23.77 | > 100 µg/mL | 4.21 µg/mL (≈ 13 µM) | >=90% |
| Cc1c(C(=O)NCCc2ccccc2)[n+]([O-])c2cc(F)c(F)cc2[n+]1[O-] | >58.027 | > 30 µg/mL | 0.517 µg/mL (≈ 1.44 µM) | >=90% |
| COc1ccc(CCNC(=O)c2c(C)[n+]([O-])c3ccc(Cl)cc3[n+]2[O-])cc1 | >153.84 | > 30 µg/mL | < 0.195 µg/mL | >=90% |
| COc1ccc(CCNC(=O)c2c(C)[n+]([O-])c3cc(Cl)c(Cl)cc3[n+]2[O-])cc1 | >66.079 | > 30 µg/mL | 0.454 µg/mL (≈ 1.08 µM) | >=90% |
| Cc1c(C(=O)NCc2ccccc2)[n+]([O-])c2cc(Cl)c(Cl)cc2[n+]1[O-] | >500 | > 100 µg/mL | < 0.2 µg/mL | >=90% |
| COc1ccc(CNC(=O)c2c(C)[n+]([O-])c3ccc(C(F)(F)F)cc3[n+]2[O-])cc1 | >30.03 | > 30 µg/mL | 0.999 µg/mL (≈ 2.45 µM) | >=90% |
| Cc1c(C(=O)NCc2ccccc2)[n+]([O-])c2cc(C(F)(F)F)ccc2[n+]1[O-] | >246.3 | > 100 µg/mL | 0.406 µg/mL (≈ 1.08 µM) | >=90% |
| COc1ccc(CNC(=O)c2c(C)[n+]([O-])c3ccccc3[n+]2[O-])cc1 | >10.537 | > 30 µg/mL | 2.85 µg/mL (≈ 8.39 µM) | >=90% |
| COc1ccc(CNC(=O)c2c(C)[n+]([O-])c3ccc(C)cc3[n+]2[O-])cc1 | >3.3696 | > 30 µg/mL | 8.9 µg/mL (≈ 25.2 µM) | >=90% |
| Cc1c(C(=O)NCc2ccccc2)[n+]([O-])c2cc(F)ccc2[n+]1[O-] | >65.7 | > 100 µg/mL | 1.52 µg/mL (≈ 4.65 µM) | >=90% |

| Compound | Selectivity ratio [1] | IC50 (Vero) | MIC [2] | Activity [3] |
| --- | --- | --- | --- | --- |
| COc1ccc(CNC(=O)c2c(C)[n+]([O-])c3cc(C)c(C)cc3[n+]2[O-])cc1 |  |  | > 100 µg/mL | >=90% |
| Cc1c(C(=O)NCCc2ccccc2)[n+]([O-])c2ccccc2[n+]1[O-] | >32.81 | > 100 µg/mL | 3.05 µg/mL (≈ 9.43 µM) | >=90% |
| Cc1ccc2c(c1)[n+]([O-])c(C(=O)NCCc1ccccc1)c(C)[n+]2[O-] | >11.6 | > 100 µg/mL | 8.62 µg/mL (≈ 25.6 µM) | >=90% |
| Cc1cc2c(cc1C)[n+]([O-])c(C(=O)NCCc1ccccc1)c(C)[n+]2[O-] |  |  | 16.4 µg/mL (≈ 46.6 µM) | >=90% |
| COc1ccc2c(c1)[n+]([O-])c(C(=O)NCCc1ccccc1)c(C)[n+]2[O-] |  |  | 13.7 µg/mL (≈ 38.7 µM) | >=90% |
| Cc1c(C(=O)NCCc2ccccc2)[n+]([O-])c2cc(Cl)ccc2[n+]1[O-] | >500 | > 100 µg/mL | < 0.2 µg/mL | >=90% |
| COc1ccc(CCNC(=O)c2c(C)[n+]([O-])c3ccc(C(F)(F)F)cc3[n+]2[O-])cc1 | >21.023 | > 30 µg/mL | 1.43 µg/mL (≈ 3.39 µM) | >=90% |
| COc1ccc(CNC(=O)c2c(C)[n+]([O-])c3ccc(OC)cc3[n+]2[O-])cc1 |  |  | 12 µg/mL (≈ 32.5 µM) | >=90% |
| COc1ccc(CCNC(=O)c2c(C)[n+]([O-])c3ccc(OC)cc3[n+]2[O-])cc1 |  |  | 16.9 µg/mL (≈ 44 µM) | >=90% |
| COc1ccc(CNC(=O)c2c(C)[n+]([O-])c3ccc(Cl)cc3[n+]2[O-])cc1 |  |  |  | >=90% |
| Cc1c(C(=O)NCc2ccccc2)[n+]([O-])c2ccccc2[n+]1[O-] | >38.372 | > 100 µg/mL | 2.61 µg/mL (≈ 8.42 µM) | >=90% |
| Cc1cc2c(cc1C)[n+]([O-])c(C(=O)NCc1ccccc1)c(C)[n+]2[O-] |  |  | > 100 µg/mL | >=90% |
| COc1ccc(CCNC(=O)c2c(C)[n+]([O-])c3ccc(C)cc3[n+]2[O-])cc1 | >3.389 | > 30 µg/mL | 8.85 µg/mL (≈ 24.1 µM) | >=90% |
| COc1ccc(CCNC(=O)c2c(C)[n+]([O-])c3cc(C)c(C)cc3[n+]2[O-])cc1 |  |  | > 100 µg/mL | >=90% |
| COc1ccc(CNC(=O)c2c(C)[n+]([O-])c3cc(Cl)c(Cl)cc3[n+]2[O-])cc1 |  |  |  | >=90% |
| COc1ccc(CNC(=O)c2c(C)[n+]([O-])c3ccc(F)cc3[n+]2[O-])cc1 | >19.893 | > 30 µg/mL | 1.51 µg/mL (≈ 4.22 µM) | >=90% |
| COc1ccc(CNC(=O)c2c(C)[n+]([O-])c3cc(F)c(F)cc3[n+]2[O-])cc1 | 21.734 | 16.6 µg/mL (≈ 44.2 µM) | 0.764 µg/mL (≈ 2.04 µM) | >=90% |
| CO[C@H]1/C=C/O[C@@]2(C)Oc3c(C)c(O)c4c(O)c(c(/C=N/N5CCN(C)CC5)c(O)c4c3C2=O)NC(=O)/C(C)=C\C=C\[C@H](C)[C@H](O)[C@@H](C)[C@@H](O)[C@@H](C)[C@H](OC(C)=O)[C@@H]1C [RIFAMPIN] | >800 | > 100 µg/mL | 0.015 µg/mL (≈ 0.0182 µM) |  |
